Experiments:
Mus musculus [1] = species: Mus musculus; test: animal or person; assay type: functional; conditions: CD-1 Charles River, sc
Mus musculus [2] = test: Analgesic activity in CD-1 Charles River mouse at 25 mg/kg, sc measured for 15 to 60 mins by tail flick test relative to control; assay type: functional; conditions: route subcutaneous
Summary of the method: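 Male CD-1 mice, ten per group, were restrained and given an intense light-beam stimulus, and tail-flick latency was recorded. Two baseline readings were taken. Mice were excluded if their readings differed by more than 1 s or if including them would widen the group spread beyond 3 s. A cutoff was set from the baselines. Drug was given sc (vehicle 10 mL/kg), and mice were tested at 15, 30, 45 and 60 min. Responses beyond the cutoff counted as analgesia, reported as percent.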

Mus musculus [3] = test: Analgesic activity in CD-1 Charles River mouse assessed as inhibition of phenyl-p-benzoquinine-induced writhing at 25 mg/kg, po administered 15 to 90 mins prior to phenyl-p-benzoquinine challenge measured after 5 mins relative to control; assay type: functional
Summary of the method: (§1)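 Male CD-1 Charles River mice (18-24 g), five per group, were given the drug 15, 30, 60 and 90 min before an injection of 0.125% phenyl-p-benzoquinone in 5% aqueous ethanol. The vehicle was distilled water with a few drops of Tween 80. Writhes were counted for 10 min, starting 5 min after the injection, with mice held singly in beakers. The read-out was percent inhibition of writhes versus vehicle-treated mice.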

Mus musculus [4] = test: Analgesic activity in po dosed CD-1 Charles River mouse assessed as inhibition of phenyl-p-benzoquinine-induced writhing administered 15 to 90 mins prior to phenyl-p-benzoquinine challenge measured after 5 mins; assay type: functional
Mus musculus [5] = test: Analgesic activity in sc dosed CD-1 Charles River mouse measured for 15 to 60 mins by tail flick test relative to control; assay type: functional
Mus musculus [6] = test: Ratio of ED50 for inhibition of phenyl-p-benzoquinine-induced writhing in po dosed CD-1 Charles River mouse to ED50 for inhibition of phenyl-p-benzoquinine-induced writhing in sc dosed CD-1 Charles River mouse; assay type: functional
Summary of the method: (§2)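 Writhing ED50s came from male CD-1 mice, ten per dose, tested at peak time after sc or po dosing, with four doses plus a vehicle control (water with Tween 80) in randomized order. Writhes were counted for 10 min, beginning 5 min after 0.125% phenyl-p-benzoquinone. ED50 was estimated by linear regression of percent inhibition, and ratios were formed from these ED50s.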

Mus musculus [7] = test: Analgesic activity in CD-1 Charles River mouse assessed as inhibition of phenyl-p-benzoquinine-induced writhing at 25 mg/kg, sc administered 15 to 90 mins prior to phenyl-p-benzoquinine challenge measured after 5 mins relative to control; assay type: functional; conditions: route subcutaneous
Summary of the method: as §1

[8] = Ratio of ED50 for neurotoxicity in CD-1 Charles River mouse by rotarod test to ED50 for inhibition of phenyl-p-benzoquinine-induced writhing in CD-1 Charles River mouse; assay type: toxicity, organism-based; conditions: CD-1, mouse, in vivo; read-out: Ratio ED50
Mus musculus [9] = test: Potency index, ratio of propoxyphene ED50 to compound ED50 for inhibition of phenyl-p-benzoquinine-induced writhing in po dosed CD-1 Charles River mouse; assay type: functional
Summary of the method: as §2

Mus musculus [10] = test: Analgesic activity in po dosed CD-1 Charles River mouse measured for 15 to 60 mins by tail flick test relative to control; assay type: functional
Mus musculus [11] = test: Potency index, ratio of propoxyphene ED50 to compound ED50 for inhibition of phenyl-p-benzoquinine-induced writhing in sc dosed CD-1 Charles River mouse; assay type: functional
Summary of the method: as §2

Mus musculus [12] = test: Analgesic activity in CD-1 Charles River mouse assessed as inhibition of phenyl-p-benzoquinine-induced writhing at 5 mg/kg, po administered 15 to 90 mins prior to phenyl-p-benzoquinine challenge measured after 5 mins relative to control; assay type: functional
Summary of the method: as §1

Br.CN1CCC2(CC1)C(=O)c1ccccc1Oc1ccccc12
ED50 (Mus musculus [1]): 5.2 mg/kg
Activity (Mus musculus [2]): 13%

Br.O=C1c2ccccc2Oc2ccccc2C12CCN(CC1CC1)CC2
ED50 (Mus musculus [1]): 6 mg/kg
inhibition in vivo at 25 mg/kg (Mus musculus [3]): 59%

Br.CN1CCC2(CC1)C(=O)c1cc(Cl)ccc1Oc1ccccc12
ED50 (Mus musculus [4]): 5.2 mg/kg
ED50 (Mus musculus [1]): 3.5 mg/kg
ED50 (Mus musculus [5]): 13.2 mg/kg
Ratio ED50 (Mus musculus [6]): 1.5

CCC(=O)O[C@](Cc1ccccc1)(c1ccccc1)[C@H](C)CN(C)C [PROPOXYPHENE]
ED50 (Mus musculus [4]): 24.6 mg/kg
ED50 (Mus musculus [1]): 3.9 mg/kg
Ratio ED50 (Mus musculus [6]): 6.3

Br.O=C1c2cc(Cl)ccc2Oc2ccccc2C12CCNCC2
ED50 (Mus musculus [4]): 7.7 mg/kg
ED50 (Mus musculus [1]): 3.7 mg/kg
ED50 (Mus musculus [5]): 12 mg/kg
Ratio ED50 (Mus musculus [6]): 2

CC(C)=CCN1CCC2(CC1)C(=O)c1cc(Cl)ccc1Oc1ccccc12
inhibition in vivo at 25 mg/kg (Mus musculus [7]): 42%

Br.C#CCN1CCC2(CC1)C(=O)c1ccccc1Oc1ccccc12
inhibition in vivo at 25 mg/kg (Mus musculus [7]): 57%
Activity (Mus musculus [2]): 20%

CC(C)=CCN1CC[C@]2(C)c3cc(O)ccc3C[C@H]1[C@H]2C [(+)-PENTAZOCINE]
ED50 (Mus musculus [1]): 2.4 mg/kg

Br.O=C1c2ccccc2Oc2ccccc2C12CCN(CCc1ccccc1)CC2
ED50 (Mus musculus [1]): 21 mg/kg
Activity (Mus musculus [2]): 40%

O=C1c2cc(Cl)ccc2Oc2ccccc2C12CCN(CCc1ccccc1)CC2
inhibition in vivo at 25 mg/kg (Mus musculus [7]): 30%
Activity (Mus musculus [2]): 0%

Br.O=C1c2cc(Cl)ccc2Oc2ccccc2C12CCN(CC1CC1)CC2
inhibition in vivo at 25 mg/kg (Mus musculus [7]): 31%
Activity (Mus musculus [2]): 0%

CN1CC[C@]23c4c5ccc(O)c4O[C@H]2[C@@H](O)C=C[C@H]3[C@H]1C5.CN1CC[C@]23c4c5ccc(O)c4O[C@H]2[C@@H](O)C=C[C@H]3[C@H]1C5.O=S(=O)(O)O
ED50 (Mus musculus [1]): 0.36 mg/kg

Br.O=C1c2ccccc2Oc2ccccc2C12CCN(CCO)CC2
ED50 (Mus musculus [1]): 2.8 mg/kg
Activity (Mus musculus [2]): 40%

Br.O=C1c2cc(Cl)ccc2Oc2ccccc2C12CCN(CCO)CC2
ED50 (Mus musculus [1]): 7 mg/kg
Activity (Mus musculus [2]): 30%

Br.O=C1c2ccccc2Oc2ccccc2C12CCN(CCCOc1ccccc1)CC2
inhibition in vivo at 25 mg/kg (Mus musculus [7]): 55%
Activity (Mus musculus [2]): 20%

O=C1c2cc(Cl)ccc2Oc2ccccc2C12CCN(CCCOc1ccccc1)CC2
inhibition in vivo at 25 mg/kg (Mus musculus [7]): 54%
Activity (Mus musculus [2]): 0%

C#CCN1CCC2(CC1)C(=O)c1cc(Cl)ccc1Oc1ccccc12
inhibition in vivo at 25 mg/kg (Mus musculus [7]): 32%
Activity (Mus musculus [2]): 10%

Cl.O=C1c2cc(F)ccc2Oc2ccccc2C12CCNCC2
selectivity ratio [8]: 17.6
ED50 (Mus musculus [4]): 2.2 mg/kg
ED50 (Mus musculus [1]): 1.6 mg/kg
Ratio ED50 (Mus musculus [9]): 10
ED50 (Mus musculus [10]): 51.4 mg/kg
Ratio ED50 (Mus musculus [6]): 1
Ratio ED50 (Mus musculus [11]): 2
Activity (Mus musculus [2]): 75%

Br.O=C1c2ccccc2Oc2ccccc2C12CCNCC2
ED50 (Mus musculus [4]): 7.5 mg/kg
ED50 (Mus musculus [1]): 1.7 mg/kg
Ratio ED50 (Mus musculus [6]): 4.5
Activity (Mus musculus [2]): 60%

Br.CN1CCC2(CC1)C(=O)c1cc(F)ccc1Oc1ccccc12
ED50 (Mus musculus [4]): 2 mg/kg
ED50 (Mus musculus [1]): 1.9 mg/kg
Ratio ED50 (Mus musculus [9]): 10
Ratio ED50 (Mus musculus [6]): 1
Ratio ED50 (Mus musculus [11]): 2
Activity (Mus musculus [2]): 30%

Br.O=C(CCCN1CCC2(CC1)C(=O)c1ccccc1Oc1ccccc12)c1ccc(F)cc1
Activity (Mus musculus [2]): 60%
inhibition in vivo at 5 mg/kg (Mus musculus [12]): 67%

Br.C=CCN1CCC2(CC1)C(=O)c1cc(Cl)ccc1Oc1ccccc12
inhibition in vivo at 25 mg/kg (Mus musculus [7]): 37%
Activity (Mus musculus [2]): 10%

Br.CCCN1CCC2(CC1)C(=O)c1cc(Cl)ccc1Oc1ccccc12
inhibition in vivo at 25 mg/kg (Mus musculus [7]): 22%
Activity (Mus musculus [2]): 10%

Br.CCN1CCC2(CC1)C(=O)c1cc(Cl)ccc1Oc1ccccc12
inhibition in vivo at 25 mg/kg (Mus musculus [7]): 67%
Activity (Mus musculus [2]): 0%

Br.O=C(CCCN1CCC2(CC1)C(=O)c1cc(Cl)ccc1Oc1ccccc12)c1ccc(F)cc1
inhibition in vivo at 25 mg/kg (Mus musculus [7]): 49%
Activity (Mus musculus [2]): 20%

Reference: ChEMBL document CHEMBL3244352, “Synthesis and analgesic activity of some spiro[dibenz[b,f]oxepin-10,4'-piperidine] derivatives” (J Med Chem, 1979)
